From ChEMBL document CHEMBL4261531, “Synthesis of thioether andrographolide derivatives and their inhibitory effect against cancer cells” (Medchemcomm, 2017) come the findings set out here.

Data set [1] has as its system Vero. Description: Cytotoxicity against African green monkey Vero cells at 100 uM after 48 hrs by MTT assay. It counts as cell-based. Particulars: chlorocebus sabaeus.
In data set [2] the test system is A549. The data set can be described thus: Growth inhibition of human A549 cells after 48 hrs by MTT assay. It counts as functional, cell-based. Particulars: A549, 48 h.
Data set [3] deals with MDA-MB-231. The data set can be described thus: Growth inhibition of human MDA-MB-231 cells after 48 hrs by MTT assay. Format: functional, cell-based. Particulars: MDA-MB-231, 48 h.
In data set [4] the test system is PC-3. The data set can be described thus: Growth inhibition of human PC3 cells after 48 hrs by MTT assay. Format: functional, cell-based. Particulars: PC-3, 48 h. Summed up: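 PC-3 human prostate cancer cells exposed to compounds, with viability read by MTT assay; taxol served as the positive control.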
The subject of data set [5] is MCF7. Description: Growth inhibition of human MCF7 cells after 48 hrs by MTT assay. Format: functional, cell-based. Particulars: MCF7, 48 h.

In the case of `C=C1CC[C@@H]2[C@](C)(CO)[C@H](O)CC[C@@]2(C)[C@@H]1CC(Sc1ncccn1)C1=CCOC1=O` (some centres undefined), the Activity result in data set [1] is listed as “Non-Toxic”. For the same molecule, the 50% inhibitory concentration (IC50) in data set [2] was 9 µM; in data set [3], 16 µM; in data set [4], 7 µM; in data set [5], 23 µM.

As for `C=C1CC[C@@H]2[C@]3(C)COC(C)(C)O[C@@H]3CC[C@@]2(C)[C@@H]1C/C=C1/C(=O)OC[C@H]1OC(=O)CCCSc1cccs1`, the Activity result in data set [1] is “Non-Toxic”. In addition, the IC50 in data set [2] came to 25 µM; in data set [3] it was 10 µM; in data set [4], 9 µM; in data set [5], 0.7 µM.

For `C=C1CC[C@@H]2[C@]3(C)COC(C)(C)O[C@@H]3CC[C@@]2(C)[C@@H]1CC(Sc1ccc(OC)cc1)C1=CCOC1=O` (some centres undefined), in data set [4], 17 µM corresponded to half-maximal inhibition (IC50).

As to `C=C1CC[C@@H]2[C@]3(C)COC(C)(C)O[C@@H]3CC[C@@]2(C)[C@@H]1C/C=C1/C(=O)OC[C@H]1OC(=O)CCCSc1ccc(F)cc1`, half-maximal inhibition in data set [4] (IC50) required 13 µM.

With `C=C1CC[C@@H]2[C@]3(C)COC(C)(C)O[C@@H]3CC[C@@]2(C)[C@@H]1C[C@H](Sc1cccs1)C1=CCOC1=O`, in data set [1], the Activity result is reported as “Non-Toxic”. In addition, the IC50 was found to be 20 µM in data set [2], 8 µM in data set [3], 9 µM in data set [4] and 5 µM in data set [5].

Consider `C=C1CC[C@@H]2[C@](C)(CO)[C@H](O)CC[C@@]2(C)C1C/C=C1/C(=O)OC[C@H]1OC(=O)CCCSc1ccc(F)cc1` (single isomer, unassigned), for which half-maximal inhibition in data set [4] (IC50) required 12 µM.

The molecule `C=C1CC[C@@H]2[C@]3(C)COC(C)(C)O[C@@H]3CC[C@@]2(C)[C@@H]1C/C=C1/C(=O)OC[C@H]1OC(=O)CCCSc1ccc(C)cc1` showed an IC50 in data set [4] of 14 µM.

The molecule `C=C1CC[C@@H]2[C@](C)(CO)[C@H](O)CC[C@@]2(C)C1C/C=C1/C(=O)OC[C@H]1OC(=O)CCCSc1cccs1` (single isomer, unassigned) had an IC50 in data set [4] of 16 µM.

`C=C1CC[C@@H]2[C@](C)(CO)[C@H](O)CC[C@@]2(C)C1C/C=C1/C(=O)OC[C@H]1OC(=O)CCCSc1ccc([N+](=O)[O-])cc1` (single isomer, unassigned) yielded an IC50 in data set [4] of 17 µM.

With `C=C1CC[C@@H]2[C@](C)(CO)[C@H](O)CC[C@@]2(C)[C@@H]1CC(Sc1ccccc1)C1=CCOC1=O` (some centres undefined), the IC50 in data set [4] amounted to 14 µM.

In the case of `C=C1CC[C@@H]2[C@](C)(CO)[C@H](O)CC[C@@]2(C)[C@@H]1CC(Sc1ccccn1)C1=CCOC1=O` (some centres undefined), in data set [4], the concentration for half-maximal inhibition (IC50) came out at 18 µM.

On to `C=C1CC[C@@H]2[C@](C)(CO)[C@H](O)CC[C@@]2(C)[C@@H]1CC(Sc1ccc([N+](=O)[O-])cc1)C1=CCOC1=O` (some centres undefined), for which the half-maximal inhibitory concentration (IC50) in data set [4] was determined as 17 µM.

For `C=C1CC[C@@H]2[C@](C)(CO)[C@H](O)CC[C@@]2(C)[C@@H]1C/C=C1/C(=O)OCC1OC(=O)CSc1ccc(F)cc1` (some centres undefined), in data set [4], the midpoint of inhibition, the IC50, lay at 13 µM.

With `C=C1CC[C@@H]2[C@]3(C)COC(C)(C)O[C@@H]3CC[C@@]2(C)[C@@H]1C/C=C1/C(=O)OC[C@H]1OC(=O)CCCSc1ccccn1`, in data set [1], the Activity result was “Non-Toxic”. The IC50 came to 23 µM in data set [2], 6 µM in data set [3], 9 µM in data set [4] and 0.6 µM in data set [5].

In turn, `C=C1CC[C@@H]2[C@](C)(CO)[C@H](O)CC[C@@]2(C)[C@@H]1C/C=C1/C(=O)OC[C@H]1OC(=O)CSc1cccs1` came in with an IC50 in data set [4] of 18 µM.

With `C=C1CC[C@@H]2[C@]3(C)COC(C)(C)O[C@@H]3CC[C@@]2(C)[C@@H]1CC(Sc1ncccn1)C1=CCOC1=O` (some centres undefined), the Activity result in data set [1] is recorded as “Non-Toxic”. The IC50 in data set [2] stood at 20 µM; in data set [3] it was 9 µM; in data set [4] it was 7 µM; in data set [5] it was 7 µM.

As to `C=C1CC[C@@H]2[C@]3(C)COC(C)(C)O[C@@H]3CC[C@@]2(C)[C@@H]1CC(Sc1ccc([N+](=O)[O-])cc1)C1=CCOC1=O` (some centres undefined), half-maximal inhibition in data set [4] (IC50) was put at 12 µM.

Take `C=C1CC[C@@H]2[C@]3(C)COC(C)(C)O[C@@H]3CC[C@@]2(C)[C@@H]1C/C=C1/C(=O)OC[C@H]1OC(=O)CSc1cccs1`: the concentration for half-maximal inhibition (IC50) in data set [4] was determined as 15 µM.

On to `C=C1CC[C@@H]2[C@]3(C)COC(C)(C)O[C@@H]3CC[C@@]2(C)[C@@H]1C/C=C1/C(=O)OC[C@H]1OC(=O)CSc1ccc([N+](=O)[O-])cc1`, for which the Activity result in data set [1] was “Non-Toxic”. The IC50 in data set [2] was found to be 11 µM; in data set [3] it was 19 µM; in data set [4], 9 µM; in data set [5], 10 µM.

Regarding `C=C1CC[C@@H]2[C@](C)(CO)[C@H](O)CC[C@@]2(C)[C@@H]1CC(Sc1ccc(F)cc1)C1=CCOC1=O` (some centres undefined), the concentration for half-maximal inhibition (IC50) in data set [4] stood at 16 µM.

On to `CC(=O)O[C@H]1C(=O)[C@@]2(C)[C@H]([C@H](OC(=O)c3ccccc3)[C@]3(O)C[C@H](OC(=O)[C@H](O)[C@@H](NC(=O)c4ccccc4)c4ccccc4)C(C)=C1C3(C)C)[C@]1(OC(C)=O)CO[C@@H]1C[C@@H]2O` [PACLITAXEL], for which the midpoint of inhibition in data set [4], the IC50, lay at 7 µM.

On to `C=C1CC[C@@H]2[C@]3(C)COC(C)(C)O[C@@H]3CC[C@@]2(C)[C@@H]1C/C=C1/C(=O)OC[C@H]1OC(=O)CCCSc1ccc([N+](=O)[O-])cc1`, for which, in data set [4], the IC50 came to 17 µM.

On to `C=C1CC[C@@H]2[C@]3(C)COC(C)(C)O[C@@H]3CC[C@@]2(C)[C@@H]1CC(Sc1ccc(F)cc1)C1=CCOC1=O` (some centres undefined), for which, in data set [4], the IC50 amounted to 13 µM.

In data set [4], `C=C1CC[C@@H]2[C@](C)(CO)[C@H](O)CC[C@@]2(C)C1C/C=C1/C(=O)OC[C@H]1OC(=O)CCCSc1ccc(OC)cc1` (single isomer, unassigned) gave an IC50 of 19 µM.

As for `C=C1CC[C@@H]2[C@](C)(CO)[C@H](O)CC[C@@]2(C)[C@@H]1C/C=C1/C(=O)OC[C@H]1OC(=O)CSc1ccc(C)cc1`, inhibition in data set [4] was half-maximal at 27 µM (IC50).

Take `C=C1CC[C@@H]2[C@]3(C)COC(C)(C)O[C@@H]3CC[C@@]2(C)[C@@H]1C/C=C1/C(=O)OC[C@H]1OC(=O)CCCSc1ccc(OC)cc1`: the IC50 in data set [4] was 18 µM.

In the case of `C=C1CC[C@@H]2[C@](C)(CO)[C@H](O)CC[C@@]2(C)[C@@H]1C/C=C1/C(=O)OC[C@H]1O` [ANDROGRAPHOLIDE], in data set [4], the 50% inhibitory concentration (IC50) is 30 µM.

In data set [4], `C=C1CC[C@@H]2[C@](C)(CO)[C@H](O)CC[C@@]2(C)C1C/C=C1/C(=O)OC[C@H]1OC(=O)CCCSc1ccc(C)cc1` (single isomer, unassigned) came in with an IC50 of 16 µM.

Take `C=C1CC[C@@H]2[C@](C)(CO)[C@H](O)CC[C@@]2(C)[C@@H]1CC(Sc1ccc(OC)cc1)C1=CCOC1=O` (some centres undefined): half-maximal inhibition in data set [4] (IC50) required 15 µM.

With `C=C1CC[C@@H]2[C@](C)(CO)[C@H](O)CC[C@@]2(C)[C@@H]1CC(Sc1ccc(C)cc1)C1=CCOC1=O` (some centres undefined), 29 µM corresponded to half-maximal inhibition in data set [4] (IC50).

Regarding `C=C1CC[C@@H]2[C@](C)(CO)[C@H](O)CC[C@@]2(C)[C@@H]1C/C=C1/C(=O)OC[C@H]1OC(=O)CSc1ccc([N+](=O)[O-])cc1`, the 50% inhibitory concentration (IC50) in data set [4] is 17 µM.

Regarding `C=C1CC[C@@H]2[C@]3(C)COC(C)(C)O[C@@H]3CC[C@@]2(C)[C@@H]1CC(Sc1nccs1)C1=CCOC1=O` (some centres undefined), the Activity entry in data set [1] was “Non-Toxic”. The IC50 worked out at 31 µM in data set [2], 12 µM in data set [3], 10 µM in data set [4] and 3 µM in data set [5].

In the case of `C=C1CC[C@@H]2[C@]3(C)COC(C)(C)O[C@@H]3CC[C@@]2(C)[C@@H]1CC(Sc1ccccc1)C1=CCOC1=O` (some centres undefined), in data set [4], 12 µM corresponded to half-maximal inhibition (IC50).

`C=C1CC[C@@H]2[C@](C)(CO)[C@H](O)CC[C@@]2(C)C1C/C=C1/C(=O)OC[C@H]1OC(=O)CCCSc1ccccn1` (single isomer, unassigned) came in with an IC50 in data set [4] of 14 µM.

In data set [4], `C=C1CC[C@@H]2[C@](C)(CO)[C@H](O)CC[C@@]2(C)[C@@H]1CC(Sc1nccs1)C1=CCOC1=O` (some centres undefined) registered an IC50 of 14 µM.

The molecule `C=C1CC[C@@H]2[C@]3(C)COC(C)(C)O[C@@H]3CC[C@@]2(C)[C@@H]1CC(Sc1ccc(C)cc1)C1=CCOC1=O` (some centres undefined) had an IC50 in data set [4] of 23 µM.

With `C=C1CC[C@@H]2[C@](C)(CO)[C@H](O)CC[C@@]2(C)[C@@H]1C/C=C1/C(=O)OC[C@H]1OC(=O)CSc1ccc(F)cc1`, inhibition in data set [4] was half-maximal at 14 µM (IC50).

Take `C=C1CC[C@@H]2[C@]3(C)COC(C)(C)O[C@@H]3CC[C@@]2(C)[C@@H]1CC(Sc1ccccn1)C1=CCOC1=O` (some centres undefined): in data set [4], the IC50 was determined as 14 µM.

`C=C1CC[C@@H]2[C@]3(C)COC(C)(C)O[C@@H]3CC[C@@]2(C)[C@@H]1C/C=C1/C(=O)OC[C@H]1OC(=O)CSc1ccc(C)cc1` came in with an IC50 in data set [4] of 11 µM.

`C=C1CC[C@@H]2[C@]3(C)COC(C)(C)O[C@@H]3CC[C@@]2(C)[C@@H]1C[C@@H](Sc1cccs1)C1=CCOC1=O` had a half-inhibitory concentration (IC50) in data set [4] of 20 µM.

In turn, `C=C1CC[C@@H]2[C@](C)(CO)[C@H](O)CC[C@@]2(C)[C@@H]1CC(Sc1cccs1)C1=CCOC1=O` (some centres undefined) displayed a half-maximal inhibitory concentration (IC50) in data set [4] of 15 µM.
